Source: ChEMBL document CHEMBL1127046, “Antitumor agents. 3. Synthesis and biological activity of 4 beta-alkyl derivatives containing hydroxy, amino, and amido groups of 4'-O-demethyl-4-desoxypodophyllotoxin as antitumor agents” (J Med Chem, 1993)

Columns and labels:
L1210 [1] = assay: Antitumor activity in vivo expressed as the percentage increase in life span at the dose of 40 (mg/kg/day); assay type: functional, Mus musculus
Tubulin = Tubulin (Bos taurus, UniProt Q6B856+Q862L2+Q862F3); assay: Drug concentration needed to produce a 50% reduction of bovine brain tubulin polymerization relative to the control
P388 [2] = assay: Cytotoxicity against P388 leukemia; assay type: functional, cell-based; details: Mus musculus
[3] = Inhibition of DNA topoisomerase II from rat liver measured as 50% reduction in the amount of minicircle DNA relative to the control
L1210 [4] = assay: The number of mice survived for 30 days at the dose of 40 (mg/kg/day); assay type: functional, Mus musculus
[5] = Inhibition of growth of hepatoma HLF cell line; assay type: functional; details: Homo sapiens, read-out: ED50 (the source's name)
Procedure, shortened: (§1)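 Cells were seeded and cultured for 24 h, then exposed to drug for 96 or 4 h. Cells were counted by hemocytometer. IC50 is the concentration giving a 50% reduction in cell number relative to control.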

[6] = test system: Lewis lung carcinoma cell line; assay: Increased life span at the dose of 0.77 (mg/kg/day); assay type: functional, Mus musculus
P388 [7] = assay: Antitumor activity in vivo expressed as the percentage increase in life span at the P388 dose of 0.8 (mg/kg/day); assay type: functional, Mus musculus
Procedure, shortened: (§2)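 P388 leukaemia, 1 × 10^6 cells given sc to male CDF1 mice (5 weeks old) on day 0. Drug was dosed iv on days 1–5 in saline with 3.5% DMSO and 6.5% Tween 80. Groups had 7 mice; controls had 10. ILS was calculated from mean survival time of treated versus control mice, excluding 30-day survivors.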

SBC-3 = assay: Inhibition of growth of lung small cell carcinoma SBC-3 cell line; assay type: functional; details: Homo sapiens, read-out: ED50 (the source's name)
Procedure, shortened: (§3)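 Human tumour cell lines plated and grown 24 h in a CO2 incubator, then exposed to compound for 96 or 4 h. Cells counted by hemocytometer. IC50 is the concentration giving 50% reduction in cell number versus untreated control.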

[8] = Inhibition of growth of renal cancer G-402 cell line; assay type: functional; details: Homo sapiens, read-out: ED50 (the source's name); procedure, shortened: as §3
[9] = test system: Lewis lung carcinoma cell line; assay: Percentage inhibition of tumor growth at the Lewis lung dose of 2.3 (mg/kg/ day); assay type: functional, Mus musculus
Procedure, shortened: (§4)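 Lewis lung carcinoma fragments (2 mm3) implanted sc into male BDF1 mice (5 weeks) on day 0. Compound given iv on days 4–8, in saline or saline with 3.5% DMSO and 6.5% Tween 80. Seven mice per group, 10 controls. Percent inhibition from mean tumour weight versus control on day 17; p<0.05, 0.01 or 0.001 versus control.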

ACHN = assay: Inhibition of growth of renal cancer ACHN cell line; assay type: functional; details: Homo sapiens, read-out: ED50 (the source's name); procedure, shortened: as §3
[10] = Inhibition of growth of lung small cell carcinoma RERF-LC-MA cell line; assay type: functional; details: Homo sapiens; read-out: ED50 (the source's name); procedure, shortened: as §1
[11] = Inhibition of growth of lung non-small cell carcinoma PC-7 cell line; assay type: functional; details: Homo sapiens, read-out: ED50 (the source's name); procedure, shortened: as §1
P388 [12] = assay: Antitumor activity in vivo expressed as the percentage increase in life span at the P388 dose of 2.3 (mg/kg/day); assay type: functional, Mus musculus; procedure, shortened: as §2
[13] = test system: Lewis lung carcinoma cell line; assay: Mean body weight change after inoculation of 3.2 x 10 e 5 cells iv and administration of compounds iv from days 1-5 at the dose of 4 (mg/kg/day); assay type: functional, Mus musculus
Procedure, shortened: (§5)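 Male BDF1 mice (5 weeks) given 3.2 x 10^5 Lewis lung carcinoma cells iv on day 0, then dosed iv on days 1–5. Seven mice per group, 14 controls. Mean body weight change (g) taken from day 0 to day 6.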

P388 [14] = assay: Antitumor activity in vivo expressed as the percentage increase in life span at the P388 dose of 1.3 (mg/kg/day); assay type: functional, Mus musculus; procedure, shortened: as §2
[15] = test system: Lewis lung carcinoma cell line; assay: Percentage inhibition of tumor growth at the Lewis lung dose of 4 (mg/kg/ day); assay type: functional, Mus musculus; procedure, shortened: as §4
COLO 320DM [16] = assay: Inhibition of growth of colon cancer COLO 320DM cell line; assay type: functional; details: Homo sapiens, read-out: ED50 (the source's name); procedure, shortened: as §1
A549 = assay: Inhibition of growth of lung non-small cell carcinoma A-549 cell line; assay type: functional; details: Homo sapiens, read-out: ED50 (the source's name); procedure, shortened: as §1
[17] = Inhibition of growth of colon carcinoma COLO 2-1 cell line; assay type: functional; details: Homo sapiens, read-out: ED50 (the source's name); procedure, shortened: as §1
[18] = test system: Lewis lung carcinoma cell line; assay: Mean body weight change after inoculation of 3.2 x 10 e 5 cells iv and administration of compounds iv from days 1-5 at the dose of 0.77 (mg/kg/day); assay type: functional, Mus musculus; procedure, shortened: as §5
[19] = test system: Lewis lung carcinoma cell line; assay: Percentage inhibition of tumor growth at the Lewis lung dose of 1.3 (mg/kg/ day); assay type: functional, Mus musculus; procedure, shortened: as §4
Homo sapiens = species on record: Homo sapiens; assay: Inhibition of growth of hepatoma HLE cell line; assay type: functional; details: read-out: ED50 (the source's name); procedure, shortened: as §1
L1210 [20] = assay: Antitumor activity in vivo expressed as the percentage increase in life span at the dose of 2.5 (mg/kg/day); assay type: functional, Mus musculus
[21] = test system: Lewis lung carcinoma cell line; assay: Increased life span at the dose of 1.3 (mg/kg/day); assay type: functional, Mus musculus
[22] = test system: Lewis lung carcinoma cell line; assay: Mean body weight change after inoculation of 3.2 x 10 e 5 cells iv and administration of compounds iv from days 1-5 at the dose of 7 (mg/kg/day); assay type: functional, Mus musculus; procedure, shortened: as §5
L1210 [23] = assay: The number of mice survived for 30 days at the dose of 2.5 (mg/kg/day); assay type: functional, Mus musculus
[24] = test system: Lewis lung carcinoma cell line; assay: Increased life span at the dose of 4 (mg/kg/day) (number of survivors); assay type: functional, Mus musculus
[25] = test system: Lewis lung carcinoma cell line; assay: Increased life span at the dose of 7 (mg/kg/day); assay type: functional, Mus musculus
[26] = test system: Lewis lung carcinoma cell line; assay: Increased life span at the dose of 2.3 (mg/kg/day); assay type: functional, Mus musculus
[27] = test system: Lewis lung carcinoma cell line; assay: Mean body weight change after inoculation of 3.2 x 10 e 5 cells iv and administration of compounds iv from days 1-5 at the dose of 2.3 (mg/kg/day); assay type: functional, Mus musculus; procedure, shortened: as §5
[28] = test system: Lewis lung carcinoma cell line; assay: Increased life span at the lewis lung dose of 1.3 (mg/kg/day); assay type: functional, Mus musculus
[29] = test system: Lewis lung carcinoma cell line; assay: Increased life span at the lewis lung dose of 0.25 (mg/kg/day); assay type: functional, Mus musculus
COLO 320DM [30] = assay: Inhibition of growth of colon carcinoma COLO 320DM cell line; assay type: functional; details: Homo sapiens, read-out: ED50 (the source's name); procedure, shortened: as §1
[31] = test system: Lewis lung carcinoma cell line; assay: Mean body weight change after inoculation of 3.2 x 10 e 5 cells iv and administration of compounds iv from days 1-5 at the dose of 0.25 (mg/kg/day); assay type: functional, Mus musculus; procedure, shortened: as §5
[32] = test system: Lewis lung carcinoma cell line; assay: Mean body weight change after inoculation of 3.2 x 10 e 5 cells iv and administration of compounds iv from days 1-5 at the dose of 0.44 (mg/kg/day); assay type: functional, Mus musculus; procedure, shortened: as §5
P388 [33] = assay: Antitumor activity in vivo expressed as the percentage increase in life span at the P388 dose of 0.4 (mg/kg/day); assay type: functional, Mus musculus; procedure, shortened: as §2
P388 [34] = assay: Antitumor activity in vivo expressed as the percentage increase in life span at the P388 dose of 0.3 (mg/kg/day); assay type: functional, Mus musculus; procedure, shortened: as §2
[35] = test system: Lewis lung carcinoma cell line; assay: Percentage inhibition of tumor growth at the lewis lung dose of 1.3 (mg/kg/ day); (p<0001); assay type: functional, Mus musculus; procedure, shortened: as §4
L1210 [36] = assay: The number of mice survived for 30 days at the dose of 1.3 (mg/kg/day); assay type: functional, Mus musculus
[37] = test system: Lewis lung carcinoma cell line; assay: Increased life span at the lewis lung dose of 0.44 (mg/kg/day); assay type: functional, Mus musculus
[38] = test system: Lewis lung carcinoma cell line; assay: Mean body weight change after inoculation of 3.2 x 10 e 5 cells iv and administration of compounds iv from days 1-5 at the dose of 1.3 (mg/kg/day); assay type: functional, Mus musculus; procedure, shortened: as §5
L1210 [39] = assay: Antitumor activity in vivo expressed as the percentage increase in life span at the dose of 1.3 (mg/kg/day); assay type: functional, Mus musculus
[40] = test system: Lewis lung carcinoma cell line; assay: Increased life span at the lewis lung dose of 0.77 (mg/kg/day); assay type: functional, Mus musculus
[41] = test system: Lewis lung carcinoma cell line; assay: Percentage inhibition of tumor growth at the lewis lung dose of 0.3 (mg/kg/ day); assay type: functional, Mus musculus; procedure, shortened: as §4
[42] = test system: Lewis lung carcinoma cell line; assay: Percentage inhibition of tumor growth at the lewis lung dose of 2.3 (mg/kg/ day); (p<0001); assay type: functional, Mus musculus; procedure, shortened: as §4

COc1cc([C@@H]2c3cc4c(cc3[C@@H](CCN(C)N(C)C)C3COC(=O)[C@@H]32)OCO4)cc(OC)c1O.Cl (some centres undefined)
ILS max (L1210 [1]): 74% | IC50 (Tubulin): > 100 µM | IC50 (P388 [2]): 0.02 µM | IC50 [3]: 58.3 µM | Survivors (L1210 [4]): 6

COc1cc([C@@H]2c3cc4c(cc3[C@@H](CCN3CCC(N5CCCCC5)CC3)C3COC(=O)[C@@H]32)OCO4)cc(OC)c1O.Cl.Cl (some centres undefined)
EC50 [5]: 2.7 µg/mL | ILS max [6]: 43% | ILS max (P388 [7]): 143% | EC50 (SBC-3): 0.16 µg/mL | EC50 [8]: 0.18 µg/mL | Inhibition [9]: 50% | EC50 (ACHN): 1.1 µg/mL | EC50 [10]: 35 µg/mL | EC50 [11]: 4 µg/mL | ILS max (P388 [12]): 231% | bwc [13]: -1.6 g | ILS max (P388 [14]): 202% | IC50 (Tubulin): > 167 µM | Inhibition [15]: 91% | EC50 (COLO 320DM [16]): 2.1 µg/mL | EC50 (A549): 1 µg/mL | EC50 [17]: 13 µg/mL | IC50 (P388 [2]): 0.0033 µM | bwc [18]: 0.3 g | Inhibition [19]: 40% | EC50 (Homo sapiens): 0.31 µg/mL | IC50 [3]: 29.8 µM | ILS max (L1210 [20]): 102% | ILS max [21]: 63% | bwc [22]: -4.1 g | Survivors (L1210 [23]): 6 | ILS max [24]: -13% | ILS max [25]: -44% | ILS max [26]: 133% | bwc [27]: -0.5 g

COc1cc([C@@H]2c3cc4c(cc3[C@@H](CCN3CCN(C)CC3)C3COC(=O)[C@@H]32)OCO4)cc(OC)c1O.Cl.Cl (some centres undefined)
ILS max [28]: 127% | EC50 [5]: 1.6 µg/mL | ILS max [29]: 24% | EC50 (COLO 320DM [30]): 0.99 µg/mL | ILS max (P388 [7]): 182% | bwc [31]: 0.9 g | EC50 (SBC-3): 0.28 µg/mL | bwc [32]: 0.3 g | EC50 [8]: 0.25 µg/mL | EC50 (ACHN): 2 µg/mL | EC50 [10]: 5.8 µg/mL | EC50 [11]: 2.9 µg/mL | ILS max (P388 [33]): 112% | ILS max (P388 [34]): 67% | IC50 (Tubulin): > 132 µM | Inhibition [35]: 81% | Survivors (L1210 [36]): 1 | EC50 (A549): 0.76 µg/mL | EC50 [17]: 9.3 µg/mL | ILS max [37]: 67% | IC50 (P388 [2]): 0.003 µM | bwc [18]: -0.9 g | bwc [38]: -3.3 g | EC50 (Homo sapiens): 0.13 µg/mL | ILS max (L1210 [39]): 140% | IC50 [3]: 33.6 µM | ILS max [40]: 91% | Inhibition [41]: 37% | Inhibition [42]: 96%
